Laboratory results taken from publication PMC2921709 (ChemMedChem, 2010).
Read-outs that look alike come from different tables or passages of the source.

Legend:
[1] = tested on: Bovine brain tubulin (colchicine site); assay: Inhibition of [3H]colchicine binding to tubulin; details: tubulin 1 μM, [3H]colchicine 5 μM; for Colchicine Binding Inhibition [%], 1 μM: compound 1 μM; for Colchicine Binding Inhibition [%], 5 μM: compound 5 μM
HL-60 = assay: MTT growth inhibition, HL-60 promyelocytic leukemia cells; format: cell-based, human; details: read-out: GI50 HL-60
Summary of the method: (§1)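 Cells seeded at 8 × 10^3 per well in 96-well plates and held 18 h at 37 °C, 5% CO2. Medium then replaced with test compound in complete medium at various concentrations for 72 h continuous exposure. Viability read by MTT. GI50 is the concentration giving 50% proliferation inhibition, from dose–response curves; mean ± SE of ≥3 independent experiments. Media: leukemia lines in RPMI-1640; solid-tumour lines in DMEM with penicillin G 115 U mL−1, streptomycin and 10% FBS.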

ARO = assay: MTT growth inhibition, ARO anaplastic thyroid cells; format: cell-based, human; details: read-out: GI50 ARO
Summary of the method: as §1

HeLa = assay: MTT growth inhibition, HeLa cervix carcinoma cells; format: cell-based, human; details: read-out: GI50 HeLa
Summary of the method: as §1

HT-29 = assay: MTT growth inhibition, HT-29 colon adenocarcinoma cells; format: cell-based, human; details: read-out: GI50 HT-29
Summary of the method: as §1

Hep G2 = assay: MTT growth inhibition, HepG2 hepatoma cells; format: cell-based, human; details: read-out: GI50 Hep G2
Summary of the method: as §1

Jurkat cells [2] = assay: Annexin V-FITC/PI apoptosis assay; format: cell-based, human; details: 24 h treatment
Summary of the method: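 Jurkat cells exposed to test compound at various concentrations for 24 or 48 h, then harvested. Co-labelled with annexin V–FITC and PI and analysed by flow cytometry (excitation 488 nm; emission 525 and 585 nm). Reported as mean percentage of annexin-V-positive cells ± SEM, three independent experiments.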

Jurkat cells [3] = assay: Flow cytometric cell-cycle analysis; format: cell-based, human; details: 24 h treatment
Summary of the method: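 Jurkat cells in exponential growth, 5 × 10^5 per sample, exposed to test compound at various concentrations for 24 h. Cells fixed in ice-cold 70% ethanol, treated with lysis buffer containing RNase A and 0.1% Triton X-100, then stained with PI. DNA content measured by flow cytometry and phases assigned from DNA histograms. Mean ± SEM of two independent experiments.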

MCF-7 = assay: MTT growth inhibition, MCF-7 breast adenocarcinoma cells; format: cell-based, human; details: read-out: GI50 MCF-7
Summary of the method: as §1

Bovine brain tubulin = assay: Inhibition of tubulin polymerization; format: biochemical; details: for IC50: read-out: Tubulin Assembly IC50, tubulin 10 μM, 20 min incubation, ± SD
ML2 = assay: MTT growth inhibition, ML-2 myeloid leukemia cells; format: cell-based, human; details: read-out: GI50 ML2
Summary of the method: as §1

K562 = assay: MTT growth inhibition, K562 chronic myelogenous leukemia cells; format: cell-based, human; details: read-out: GI50 K562
Summary of the method: as §1

Jurkat = assay: MTT growth inhibition, Jurkat T-leukemia cells; format: cell-based, human; details: read-out: GI50 Jurkat
Summary of the method: as §1

RS 4;11 = assay: MTT growth inhibition, RS 4; format: cell-based, human; details: read-out: GI50 RS 4;11
Summary of the method: as §1

IGROV = assay: MTT growth inhibition, IGROV ovarian cancer cells; format: cell-based, human; details: read-out: GI50 IGROV
Summary of the method: as §1

leukemia cells = assay: MTT growth inhibition, leukemia cell lines; format: cell-based, human; details: 72 h, MTT
Summary of the method: as §1

[4] = Homo sapiens, Thyroid cell, 72 h

Structure (SMILES) | Colchicine Binding Inhibition [%], 5 μM [1] [%] | GI50 (HL-60; Homo sapiens, HL-60, 72 h) [nM] | GI50 (HeLa; Homo sapiens, HeLa, 72 h) [nM] | GI50 (HT-29; Homo sapiens, HT-29, 72 h) [nM] | GI50 (Hep G2; Homo sapiens, HepG2, 72 h) [nM] | IC50 (Bovine brain tubulin) [nM] | GI50 (ML2; Homo sapiens, ML-2, 72 h) [nM] | GI50 (K562; Homo sapiens, K562, 72 h) [nM] | GI50 (HL-60; 72 h exposure, MTT, mean ± SE) [nM] | GI50 (HeLa; 72 h exposure, MTT, mean ± SE) [nM] | GI50 (HT-29; 72 h exposure, MTT, mean ± SE) [nM] | GI50 (Hep G2; 72 h exposure, MTT, mean ± SE) [nM] | GI50 (ML2; 72 h exposure, MTT, mean ± SE) [nM] | GI50 (K562; 72 h exposure, MTT, mean ± SE) [nM] | GI50 (ARO; [4]) [nM] | GI50 (ARO; 72 h exposure, MTT, mean ± SE) [nM] | also measured
COc1ccc(/C=C\c2cc(OC)c(OC)c(OC)c2)cc1O [CA-4, combretastatin A-4, reference compound] | 98 ± 0.3 |  |  |  |  |  |  |  |  |  |  |  |  |  |  |  | Colchicine Binding Inhibition [%], 1 μM [1]: 84 ± 3%
CCn1ccc2c3c(=O)cc(-c4cccnc4)[nH]c3ccc21 [Compound 13, 3-Ethyl-7-(pyridin-3-yl)-3H-pyrrolo[3,2-f]quinolin-9(6H)-one] | 23 ± 6 | 30 ± 2 | 400 ± 50 | 850 ± 140 | 500 ± 50 | 2400 ± 400 | 300 ± 40 | 240 ± 30 |  |  |  |  |  |  | 450 ± 70 |  | induction of apoptotic (annexin-V-positive) cells, in words (Jurkat cells [2]): lower efficacy; effect on cell-cycle progression (G2/M arrest, in words) (Jurkat cells [3]): only induced G2/M arrest at yet higher concentrations; GI50 (MCF-7; Homo sapiens, MCF7, 72 h): 850 ± 150 nM; Colchicine Binding Inhibition [%], 50 μM ([1]; compound 50 μM): 65 ± 0.3%; GI50 (Jurkat; Homo sapiens, Jurkat, 72 h): 50 ± 4 nM; GI50 (RS 4;11; Homo sapiens, RS4-11, 72 h): 40 ± 7 nM; GI50 (IGROV; Homo sapiens, IGROV, 72 h): 650 ± 150 nM
CCn1cc(C)c2c3c(=O)cc(-c4ccccc4)[nH]c3ccc21 [Compound 17, 3-Ethyl-1-methyl-7-phenyl-3H-pyrrolo[3,2-f]quinolin-9(6H)-one] |  | 17500 ± 2300 | 4500 ± 800 | > 50000 | 5800 ± 1100 |  | 14400 ± 2300 | 27300 ± 340 |  |  |  |  |  |  | > 50000 |  | GI50 (MCF-7; Homo sapiens, MCF7, 72 h): > 50000 nM; GI50 (Jurkat; Homo sapiens, Jurkat, 72 h): 8000 ± 1200 nM; GI50 (RS 4;11; Homo sapiens, RS4-11, 72 h): 6500 ± 1000 nM; GI50 (IGROV; Homo sapiens, IGROV, 72 h): > 50000 nM
CCn1cc(C(N)=O)c2c3c(=O)cc(-c4ccccc4)[nH]c3ccc21 [Compound 22, 3-Ethyl-9-oxo-7-phenyl-6,9-dihydro-3H-pyrrolo[3,2-f]quinoline-1-caboxamide] |  |  |  |  |  | > 40000 |  |  | 320 ± 30 | > 50000 | > 50000 | > 50000 | 90 ± 20 | 1700 ± 500 |  | > 50000 | induction of apoptotic (annexin-V-positive) cells, in words (Jurkat cells [2]): lower efficacy; effect on cell-cycle progression (G2/M arrest, in words) (Jurkat cells [3]): only induced G2/M arrest at yet higher concentrations; GI50 (MCF-7; 72 h exposure, MTT, mean ± SE): > 50000 nM; activity in the leukemia lines (concentration level, in words) (leukemia cells): sub-micromolar; inhibition of tubulin assembly at the highest concentration (Bovine brain tubulin; compound 40 μM): less than 50%; GI50 (Jurkat; 72 h exposure, MTT, mean ± SE): 50 ± 6 nM; GI50 (RS 4;11; 72 h exposure, MTT, mean ± SE): 30 ± 2 nM; GI50 (IGROV; 72 h exposure, MTT, mean ± SE): > 50000 nM
O=c1c(-c2ccccc2)c[nH]c2ccc3c(ccn3CC3CC3)c12 [Compound 35] |  |  |  |  |  |  |  |  | > 50000 | > 50000 | > 50000 | > 50000 | > 50000 | > 50000 |  | > 50000 | 
CCn1ccc2c3c(=O)c(-c4cccc(OC)c4)c[nH]c3ccc21 [Compound 36, 3-Ethyl-8-(3-methoxyphenyl)-3H-pyrrolo[3,2-f]quinolin-9(6H)-one] |  | > 50000 | > 50000 | > 50000 | > 50000 |  | > 50000 | > 50000 |  |  |  |  |  |  | > 50000 |  | 

More lines, main results first:

Colchicine Binding Inhibition [%], 5 μM [1] [%] | GI50 (HL-60; Homo sapiens, HL-60, 72 h) [nM] | GI50 (HeLa; Homo sapiens, HeLa, 72 h) [nM] | GI50 (HT-29; Homo sapiens, HT-29, 72 h) [nM] | GI50 (Hep G2; Homo sapiens, HepG2, 72 h) [nM] | IC50 (Bovine brain tubulin) [nM] | GI50 (ML2; Homo sapiens, ML-2, 72 h) [nM] | GI50 (K562; Homo sapiens, K562, 72 h) [nM] | GI50 (HL-60; 72 h exposure, MTT, mean ± SE) [nM] | GI50 (HeLa; 72 h exposure, MTT, mean ± SE) [nM] | GI50 (HT-29; 72 h exposure, MTT, mean ± SE) [nM] | GI50 (Hep G2; 72 h exposure, MTT, mean ± SE) [nM] | GI50 (ML2; 72 h exposure, MTT, mean ± SE) [nM] | GI50 (K562; 72 h exposure, MTT, mean ± SE) [nM] | Structure (SMILES) | GI50 (ARO; [4]) [nM] | GI50 (ARO; 72 h exposure, MTT, mean ± SE) [nM] | also measured
 | > 50000 | > 50000 | > 50000 | > 50000 |  | > 50000 | > 50000 |  |  |  |  |  |  | CCn1ccc2c3c(=O)c(-c4ccc(Br)cc4)c[nH]c3ccc21 [Compound 37, 8-(4-Bromophenyl)-3-ethyl-3H-pyrrolo[3,2-f]quinolin-9(6H)-one] | > 50000 |  | 
73 ± 0.7 |  |  |  |  | 570 ± 20 |  |  | 0.5 ± 0.02 | 10 ± 8 | 30 ± 10 | 50 ± 10 | 1 ± 0.3 | 1 ± 0.1 | CCn1ccc2c3c(=O)cc(-c4ccccc4)[nH]c3ccc21 [Compound 38, 3-ethyl-7-PPyQ, reference compound] |  | 30 ± 10 | GI50 (MCF-7; 72 h exposure, MTT, mean ± SE): 40 ± 10 nM; Colchicine Binding Inhibition [%], 1 μM [1]: 34 ± 2%; GI50 (Jurkat; 72 h exposure, MTT, mean ± SE): 0.5 ± 0.02 nM; GI50 (RS 4;11; 72 h exposure, MTT, mean ± SE): 2 ± 0.3 nM; GI50 (IGROV; 72 h exposure, MTT, mean ± SE): 60 ± 10 nM
